Type in all cases: functional
Assay [1] in a line: Antioxidant activity assessed as hydroxyl radical scavenging activity after 1 hr by spectrophotometric analysis. The method, boiled down: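 Salicylate method: 20 mM sodium salicylate, 1.5 mM FeSO4, sample at various concentrations, then 6 mM H2O2 (stock levels), mixed and held in a 37 °C water bath 1 h. Absorbance at 510 nm against blank; percent scavenging vs no-sample absorbance; triplicate; ascorbic acid positive control; IC50 as 50% scavenging concentration.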

A short description of assay [2]: Antioxidant activity assessed as ABTS radical scavenging activity after 3 mins by spectrophotometric analysis. The method, boiled down:
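ABTS radical cation generated from 2 mM ABTS stock in PBS pH 7.4 reacted with 70 mM K2S2O8 in the dark at room temperature for 15-16 h, then diluted with PBS to A734 0.700 ± 0.030. Sample solutions at various concentrations mixed with ABTS radical (0.1:1.9 ml). Absorbance read at ambient temperature after 3 min. Percent scavenging vs control without sample; triplicate; IC50 = concentration scavenging 50%.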

A short description of assay [3]: Antioxidant activity assessed as superoxide anioin radical scavenging activity after 5 mins by spectrophotometric analysis. The essentials:
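Pyrogallol autoxidation at room temperature: 0.05 M Tris-HCl buffer, sample in DMF at various concentrations and 30 mM 1,2,3-trihydroxybenzene reacted 5 min. Stopped with 8.0 M HCl; absorbance at 320 nm against blank. Percent scavenging vs no-sample absorbance, triplicate; IC50 as concentration scavenging 50%.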

Assay [4] concerns Radical scavenging activity. Briefly: Antioxidant activity assessed as DPPH free radical scavenging activity after 30 mins by spectrophotometric analysis. The essentials:
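Sample dissolved in DMF at several concentrations, added to 0.004% (w/v) DPPH in ethanol, incubated at 37 °C. Absorbance at 517 nm after 30 min. Percent scavenging computed against a control lacking scavenger; triplicate means; IC50 taken as concentration giving 50% radical scavenging.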
In general terms: The DPPH test is a chemical assay of radical scavenging.

By IC50 is commonly meant the concentration at which inhibition is half-maximal.

A value given as a limit tells only on which side of the number the result lay.

For the compound `O=c1cc(/C=N\Nc2ccc([N+](=O)[O-])cc2)c2c(OCc3ccccc3)cc(OCc3ccccc3)cc2o1`, the half-inhibitory concentration (IC50) in assay [1] (read-out: IC50) was 97.9 µM; in assay [2] (read-out: IC50), 15.5 µM; in assay [3] it was 419 µM; in assay [4] (read-out: IC50), 1610 µM.
Consider `N/N=C\c1cc(=O)oc2cc(OCc3ccccc3)ccc12`, for which the IC50 result in assay [1] is “Not Active”; in assay [2] (read-out: IC50), 9.74 µM; in assay [3], 131 µM; in assay [4] (read-out: IC50) it was 1290 µM.
Consider `N/N=C\c1cc(=O)oc2cc(OCc3ccccc3)cc(OCc3ccccc3)c12`, for which the half-maximal inhibitory concentration (IC50) was more than 2000 µM in assay [1] (read-out: IC50), 363 µM in assay [2] (read-out: IC50), 36.5 µM in assay [3] and “Not Active” in assay [4].
As for `O=c1cc(/C=N\Nc2ccccc2)c2ccc(OCc3ccccc3)cc2o1`, the IC50 was 455 µM in assay [1] (read-out: IC50), 13.2 µM in assay [2] (read-out: IC50), 416 µM in assay [3] and 57.7 µM in assay [4] (read-out: IC50).
In the same order, the values of `O=c1cc(/C=N\Nc2ccccc2)c2c(OCc3ccccc3)cc(OCc3ccccc3)cc2o1` are 401 µM, 40.1 µM, 303 µM and 76.4 µM.
On to `O=c1cc(/C=N\Nc2ccc([N+](=O)[O-])cc2)c2ccc(OCc3ccccc3)cc2o1`, for which the IC50 was more than 2000 µM in assay [1] (read-out: IC50), 9.51 µM in assay [2] (read-out: IC50), more than 2000 µM in assay [3] and 1350 µM in assay [4] (read-out: IC50).
`O=c1cc(/C=N\Nc2ccc([N+](=O)[O-])cc2[N+](=O)[O-])c2ccc(OCc3ccccc3)cc2o1`: the half-inhibitory concentration (IC50) in assay [1] (read-out: IC50) came to 1970 µM; in assay [2] (read-out: IC50), 6.49 µM; in assay [3] it was 181 µM; in assay [4] (read-out: IC50) it was 10.5 µM.
Take `O=c1cc(/C=N\Nc2ccc([N+](=O)[O-])cc2[N+](=O)[O-])c2c(OCc3ccccc3)cc(OCc3ccccc3)cc2o1`: the half-inhibitory concentration (IC50) was 734 µM in assay [1] (read-out: IC50), “Not Active” in assay [2], 292 µM in assay [3] and “Not Active” in assay [4].
Consider `Nc1ccccc1/N=C\c1cc(=O)oc2cc(OCc3ccccc3)ccc12`, for which the IC50 was determined as 34.6 µM in assay [1] (read-out: IC50), 9.25 µM in assay [2] (read-out: IC50), 217 µM in assay [3] and 857 µM in assay [4] (read-out: IC50).
In the same order, the values of `Nc1ccccc1/N=C\c1cc(=O)oc2cc(OCc3ccccc3)cc(OCc3ccccc3)c12` are 624 µM, 7.53 µM, 258 µM and 315 µM.
On to `O=c1cc(/C=N\c2ccc(O)cc2)c2ccc(OCc3ccccc3)cc2o1`, for which the IC50 in assay [1] (read-out: IC50) came out at 233 µM; in assay [2] (read-out: IC50) it was 64.5 µM; in assay [3] it was 525 µM; in assay [4] (read-out: IC50) it was 36.6 µM.
`O=c1cc(/C=N\c2ccc(O)cc2)c2c(OCc3ccccc3)cc(OCc3ccccc3)cc2o1`: the IC50 in assay [1] (read-out: IC50) worked out at 107 µM; in assay [2] (read-out: IC50), 3.57 µM; in assay [3], 249 µM; in assay [4] (read-out: IC50), 6.91 µM.
Take `O=c1cc(/C=N\c2ccccc2O)c2ccc(OCc3ccccc3)cc2o1`: the half-maximal inhibitory concentration (IC50) result in assay [1] was “Not Active”; in assay [2] (read-out: IC50) it was 1.29 µM; in assay [3], 469 µM; in assay [4] (read-out: IC50) it was 33.3 µM.
In the case of `O=c1cc(/C=N\c2ccccc2O)c2c(OCc3ccccc3)cc(OCc3ccccc3)cc2o1`, the half-maximal inhibitory concentration (IC50) in assay [1] (read-out: IC50) turned out to be 348 µM; in assay [2] (read-out: IC50), 7.76 µM; in assay [3], 33.1 µM; in assay [4] (read-out: IC50), 16.2 µM.
The corresponding values for `O=c1cc(/C=N\O)c2ccc(OCc3ccccc3)cc2o1` are more than 2000 µM, 22.8 µM, more than 2000 µM and 2410 µM.
Turning to `O=c1cc(/C=N\O)c2c(OCc3ccccc3)cc(OCc3ccccc3)cc2o1`, the concentration for half-maximal inhibition (IC50) result in assay [1] is “Not Active”; in assay [2] (read-out: IC50) it was 38.6 µM; in assay [3] it was more than 2000 µM; in assay [4], “Not Active”.
In the case of `O=c1cc(-c2nc3ccccc3[nH]2)c2ccc(OCc3ccccc3)cc2o1`, the IC50 result in assay [1] was “Not Active”; in assay [2], “Not Active”; in assay [3] it was 146 µM; in assay [4], “Not Active”.
`O=C1O[C@H]([C@@H](O)CO)C(O)=C1O` [ASCORBIC ACID]: the half-inhibitory concentration (IC50) in assay [1] (read-out: IC50) was 73.8 µM; in assay [2] (read-out: IC50) it was 12.8 µM; in assay [3], 15.6 µM; in assay [4] (read-out: IC50) it was 43.8 µM.
In the same order, the values of `Cc1cc(C(C)(C)C)c(O)c(C(C)(C)C)c1` [BUTYLATED HYDROXYTOLUENE] are more than 2000 µM, 37 µM, 254 µM and 65.8 µM.
